According to ChEMBL document CHEMBL4411305, “5-Aminothiophene-2,4-dicarboxamide analogues as hepatitis B virus capsid assembly effectors” (Eur J Med Chem, 2019):
Converted amounts (≈) assume the structure as drawn. The source made the active and inactive calls. How the calls were made is not given here.

Columns and labels:
Hepatitis B virus [1] = test: Binding affinity to HBV dimeric capsid protein C150 mutant expressed in Escherichia coli BL21 (DE3) at 20 uM by Sypro orange staining based RT-PCR analysis
HepG2 = test: Cytotoxicity against human HepG2 cells assessed as reduction in cell viability incubated for 2 days prior to compound washout followed by compound redosing and measured after 2 days by XTT assay; format: cell-based; settings: hepg2, 48 h
[2] = Thermodynamic aqueous solubility in Dulbecco's phosphate buffered saline using solid sample incubated for 72 hrs under shaking condition by LC-MS/MS analysis; format: physicochemical; settings: read-out: Therm_solubility
[3] = Stability in Dulbecco's phosphate buffered saline assessed as parent compound remaining at 1 uM after 24 hrs by LC-MS/MS analysis; format: physicochemical; settings: read-out: Stability
How it was run: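 Compound, typically 1 μM final, incubated in DPBS at 37 °C in triplicate; samples at 0, 1, 3, 6, 24 h quenched with 3 volumes acetonitrile containing internal standard; parent measured by LC-MS/MS.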

[4] = Half life in human plasma at 1 uM by LC-MS/MS analysis; format: ADME, cell-free
[5] = Half life in mouse plasma at 1 uM by LC-MS/MS analysis; format: ADME, cell-free
[6] = Protein binding in human plasma at 5 uM incubated for 5 hrs by LC-MS/MS-based equilibrium dialysis method; format: ADME, cell-free
How it was run: (§1)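 Equilibrium dialysis in duplicate: compound spiked at 5 μM into normal human or mouse plasma, dialyzed against DPBS 5 h at 37 °C; both chambers sampled and quenched in acetonitrile with internal standard; LC-MS/MS gives percent bound.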

[7] = Protein binding in mouse plasma at 5 uM incubated for 5 hrs by LC-MS/MS-based equilibrium dialysis method; format: ADME, cell-free; how it was run: as §1
[8] = Intrinsic clearance in human liver microsomes assessed as NADPH-dependent metabolism per mg protein at 1 uM in presence of NADPH by LC-MS/MS analysis; format: ADME, Microsome
[9] = Intrinsic clearance in human liver microsomes assessed as glucuronidation per mg protein at 1 uM in presence of UDPGA by LC-MS/MS analysis; format: ADME, Microsome
How it was run: (§2)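 Glucuronidation: typically 1 μM compound with 0.5 mg/mL microsomal protein, alamethicin 50 μg/mg protein, 1 mM MgCl2, 5 mM UDPGA in 0.1 M potassium phosphate pH 7.4, 37 °C; timed aliquots quenched in acetonitrile; LC-MS/MS gives CLint (μl/min/mg protein); triplicate; 7-hydroxycoumarin positive control.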

[10] = Intrinsic clearance in mouse liver microsomes assessed as NADPH-dependent metabolism per mg protein at 1 uM in presence of NADPH by LC-MS/MS analysis; format: ADME, Microsome
[11] = Intrinsic clearance in mouse liver microsomes assessed as glucuronidation per mg protein at 1 uM in presence of UDPGA by LC-MS/MS analysis; format: ADME, Microsome; how it was run: as §2
Hepatitis B virus [12] = test: Antiviral activity against HBV infected in human HepAD38 cells assessed as reduction in total DNA production incubated for 2 days prior to compound washout followed by compound redosing and measured after 2 days by dot-blot analysis; format: functional, organism-based
How it was run: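 HepAD38 cells seeded at 3 × 10^4/well in tetracycline medium; next day washed twice with PBS and given tet-free complete medium with 2-fold serial dilutions, 1% final DMSO, replaced with fresh compound medium after 2 days. After 2 more days cells lysed (NP-40), DNA alkali-denatured, dot-blotted, probed with DIG-labelled HBV probe; chemiluminescence densitometry, variable-slope fit; mean ± SD of ≥2 experiments.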

[13] = Oral bioavailability in CD-1 mouse at 10 mg/kg by LC-MS/MS analysis; format: ADME, organism-based; settings: in vivo
How it was run: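 Male CD-1 mice (25–35 g), n = 4 per route; typical doses 2 mg/kg IV and 10 mg/kg PO in DPBS with up to 42% 2-hydroxypropyl-β-cyclodextrin; serial saphenous blood to 24 h (8 points); plasma by LC-MS/MS; non-compartmental analysis; F = (AUCpo/AUCiv)×(Doseiv/Dosepo).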

Row | Structure (SMILES) | Activity (Hepatitis B virus [1]) | CC50 (HepG2) [µM] | EC50 (Hepatitis B virus [12]) [µM] | other results
1 | Cc1c(C(=O)Nc2ccc(F)c(C#N)c2)sc(N)c1C(N)=O | Active | > 100 |  | solubility thermodynamic at 72 h [2]: 6.7 µM (≈ 2.13 µg/mL); remaining at 24 h, 1 µM [3]: > 90%; t1/2 [4]: > 24 h; t1/2 [5]: > 24 h; PPB [6]: 80%; PPB [7]: 69%; Microsomal intrinsic clearance [8]: 2.4 µL/min; intrinsic clearance (CLint) [9]: 0.1 µL/min; intrinsic clearance per mg protein [10]: 4.2 µL/min; intrinsic clearance (CLint) [11]: 2 µL/min
2 | Cc1cc(NC(=O)c2c(N)sc(C(=O)Nc3ccccc3)c2C)ccc1F | Active | 40 |  | 
3 | Cc1c(C(=O)Nc2ccccc2)sc(N)c1C(=O)Nc1ccc(F)c(F)c1 | Active | 40 |  | 
4 | Cc1c(C(=O)Nc2ccccc2)sc(-n2cnnn2)c1C(N)=O | inactive |  |  | 
5 | Cc1c(C(=O)Nc2cc(F)c(F)c(Cl)c2)sc(N)c1C#N | inactive |  |  | 
6 | Cc1cc(NC(=O)c2sc(N)c(C(=O)Nc3ccc(F)c(C)c3)c2C)ccc1F | inactive |  |  | 
7 | Cc1c(C(=O)Nc2ccc(F)c(Cl)c2)sc(N)c1C(N)=O | Active | > 100 | 0.31 | solubility thermodynamic at 72 h [2]: 31 µM (≈ 10.2 µg/mL); remaining at 24 h, 1 µM [3]: > 90%; t1/2 [4]: > 24 h; t1/2 [5]: > 24 h; PPB [6]: 94%; PPB [7]: 90%; Microsomal intrinsic clearance [8]: 7.6 µL/min; intrinsic clearance (CLint) [9]: < 0.1 µL/min; intrinsic clearance per mg protein [10]: 28 µL/min; intrinsic clearance (CLint) [11]: 1.6 µL/min
8 | Cc1c(C(=O)Nc2ccccc2)sc(NC(=O)N2CCOCC2)c1C(N)=O | inactive |  |  | 
9 | Cc1cc(NC(=O)c2sc(N)c(C(N)=O)c2C)ccc1Cl | Active | > 100 | 1.7 | 
10 | Cc1c(C(=O)Nc2ccccc2)sc(N)c1C(=O)NCc1ccc(C(F)(F)F)cc1 | Active |  | > 10 | 
11 | O=C(Nc1ccc(F)c(F)c1)c1cc(S(=O)(=O)NC2CCCC2)ccc1F | Active | 17 | 0.25 | 
12 | NC(=O)c1c(N)sc2c1CCCN2C(=O)c1ccccc1 | inactive |  |  | 
13 | Cc1c(C(=O)Nc2ccc(C#N)cc2)sc(N)c1C(N)=O | inactive |  |  | 
14 | Cc1c(C(=O)Nc2ccccc2)sc(N)c1C(=O)NC(C)C | inactive |  | > 10 | 
15 | Cc1c(C(=O)Nc2ccccc2)sc(NC(=O)Cc2ccc(F)c(F)c2)c1C(N)=O | Active | > 100 | 10 | 
16 | Cc1c(C(=O)Nc2ccccc2)sc(N)c1C(=O)Nc1ccccc1 | Active | > 100 |  | 
17 | Cc1c(C(=O)Nc2ccccc2)sc(NC(=O)c2csc([N+](=O)[O-])c2)c1C(N)=O | Active | > 100 |  | 
18 | Cc1cc(NC(=O)c2sc(N)c(C#N)c2C)ccc1F | Active | 96 |  | 
19 | Cc1c(C(=O)Nc2ccccc2)sc2[nH]c(CS(=O)(=O)c3ccccc3)nc(=O)c12 | inactive |  |  | 
20 | Cc1c(C(=O)Nc2ccc(F)c(C(F)(F)F)c2)sc(N)c1C(N)=O | Active | > 100 |  | 
21 | Cc1c(C(=O)Nc2ccccc2)sc2[nH]c(Cc3ccccc3)nc(=O)c12 | inactive |  |  | 
22 | Cc1c(C(=O)Nc2ccc(F)c(F)c2)sc(N)c1C(=O)Nc1ccc(Cl)cc1 | Active |  | > 10 | 
23 | CC(C)Cc1sc(-c2nccs2)nc1C(=O)NCc1ccc(F)cc1 | Active | 29 | 10 | 
24 | Cc1c(C(=O)Nc2ccccc2)sc(NC(=O)c2cn[nH]c2)c1C(N)=O | Active | > 100 |  | 
25 | Cc1c(C(=O)Nc2ccc(C(F)(F)F)cc2)sc(N)c1C(N)=O | inactive |  |  | 
26 | Cc1c(C(=O)Nc2ccccc2)sc(NC(=O)c2ccc(S(C)(=O)=O)cc2)c1C(N)=O | Active | > 100 |  | 
27 | NC(=O)c1c(N)sc2c1CCN(C(=O)c1ccccc1)C2 | inactive |  |  | 
28 | Cc1nc(=O)c2c(C)c(C(=O)Nc3ccccc3)sc2[nH]1 | inactive |  |  | 

Row | Structure (SMILES) | Activity (Hepatitis B virus [1]) | CC50 (HepG2) [µM] | EC50 (Hepatitis B virus [12]) [µM] | other results
29 | Cc1ccc(C(=O)Nc2sc(C(=O)Nc3ccccc3)c(C)c2C(N)=O)s1 | Active | > 100 |  | 
30 | Cc1ccc(NC(=O)c2sc(N)c(C(N)=O)c2C)cc1 | inactive |  | > 10 | 
31 | Cc1c(C(=O)Nc2ccc(F)c(F)c2)sc(N)c1C(=O)Nc1ccccc1 | Active | 26 |  | 
32 | NC(=O)c1c(N)sc2c1CCCC2 | inactive |  |  | 
33 | Cc1c(C(=O)Nc2ccccc2)sc(N)c1C(=O)NC1CCCC1 | inactive |  | > 10 | 
34 | O=C(N/C(C(=O)N1CCCCC1)=C(\Cl)c1ccccc1)c1ccccc1 | Active | 61 | 4.8 | 
35 | Cc1c(C(=O)Nc2ccc(F)c(F)c2)sc(N)c1C(=O)NC1CCCC1 | Active |  | > 10 | 
36 | CCOC(=O)c1c(N)sc(C(=O)Nc2ccc(F)c(C)c2)c1C | Active | > 100 |  | 
37 | Cc1c(C(=O)Nc2ccc(Cl)c(C(F)(F)F)c2)sc(N)c1C(N)=O | Active | 72 |  | 
38 | Cc1c(C(=O)Nc2ccc(F)c(F)c2)sc(N)c1C(=O)Nc1ccc(F)c(F)c1 | Active | 17 |  | 
39 | Cc1c(C(=O)Nc2ccccc2)sc2[nH]c(-c3ccc(F)c(F)c3)nc(=O)c12 | inactive |  |  | 
40 | Cc1c(C(=O)Nc2ccccc2)sc(NC(=O)c2nccs2)c1C(N)=O | Active | > 100 |  | 
41 | CCOC(=O)C1=C(C)NC(c2ncccc2F)=NC1c1ccc(F)cc1Cl (stereo not drawn) | Active | > 100 | 0.41 | 
42 | Cc1c(C(=O)Nc2ccccc2)sc(N)c1C#N | inactive |  |  | 
43 | Cc1c(C(=O)Nc2ccccc2)sc(NC(=O)c2ccsc2)c1C(N)=O | Active | > 100 |  | 
44 | CCOC(=O)c1c(N)sc(C(=O)Nc2ccccc2)c1C | Active | 76 | > 10 | 
45 | Cc1c(C(=O)Nc2ccc(F)c(C(F)F)c2)sc(N)c1C(N)=O | Active | > 100 |  | solubility thermodynamic at 72 h [2]: 9.5 µM (≈ 3.26 µg/mL); remaining at 24 h, 1 µM [3]: > 90%; t1/2 [4]: > 24 h; t1/2 [5]: > 24 h; PPB [6]: 89%; PPB [7]: 82%; Microsomal intrinsic clearance [8]: 5.8 µL/min; intrinsic clearance (CLint) [9]: 3.2 µL/min; intrinsic clearance per mg protein [10]: 22 µL/min; intrinsic clearance (CLint) [11]: 10 µL/min; F ([13]; mouse): 25%
46 | COc1ccc(CNC(=O)c2c(N)sc(C(=O)Nc3ccccc3)c2C)cc1 | Active |  | > 10 | 
47 | Cc1c(C(=O)Nc2cc(F)c(F)c(Cl)c2)sc(N)c1C(N)=O | Active | 72 |  | 
48 | COc1ccc(NC(=O)c2sc(N)c(C(N)=O)c2C)cc1 | Active |  | 10 | 
49 | Cc1ccc(CC(=O)Nc2sc(C(=O)Nc3ccccc3)c(C)c2C(N)=O)cc1F | Active | > 100 | > 10 | 
50 | Cc1c(C(=O)Nc2ccccc2)sc(NC(=O)c2cc(Cl)cc(Cl)c2)c1C(N)=O | Active | 49.5 |  | 
51 | Cc1c(C(=O)NCc2ccccc2)sc(N)c1C(N)=O | Active |  | 10 | 
52 | Cc1c(C(=O)Nc2ccc(F)cc2)sc(N)c1C(N)=O | Active | > 100 |  | 
53 | Cc1cc(NC(=O)c2sc(N)c(C(N)=O)c2C)ccc1Br | Active | 107 |  | bioavailability ([13]; CD-1, mouse): 46%
54 | Cc1c(C(=O)Nc2ccc(F)c(F)c2)sc(N)c1C#N | Active | > 100 | 10 | 
55 | Cc1c(C(=O)Nc2ccccc2)sc(N)c1C(=O)NC1CC1 | inactive |  | > 10 | 
